Blank lines part the entries; values can stand above or below the molecule they belong to. Active and inactive are the calls of the source. No cut-off for these calls is given here.
Legend:
Rattus norvegicus [1] = assay: Volume of distribution at steady state in Sprague-Dawley rat at 1 mg/kg, po and iv by LC-MS/MS analysis; assay type: ADME, organism-based; parameters: dose 1 mg/kg, route oral; conditions: in vivo
Outline: (§1)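 Rats were given the compound both IV and PO in a routine PK study. Tmax came from the PO arm and Vss from the IV arm.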

Histamine H3 receptor = Histamine H3 receptor (Rattus norvegicus, UniProt Q9QYN8); assay: Displacement of N-[3H]-methylhistamine from histamine H3 receptor in rat cortex membranes; assay type: cell membranes, Membrane
Rattus norvegicus [2] = assay: Inhibition of RAMH-induced dipsogenia in po dosed Sprague-Dawley rat administered 30 mins prior to RAMH challenge measured up to 20 mins; assay type: functional; conditions: read-out: MED
Outline: (§2)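 Rats given compound orally 0.5 h (or, for duration of action, at selected times up to 6 h) before RAMH 10 mg/kg SC; water consumed over 20 min measured. Screening doses 1 or 0.3 mg/kg PO, also 0.1 mg/kg; duration study at 0.6 mg/kg PO. MED = minimum dose fully inhibiting drinking; means ± SEM.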

[3] = Oral bioavailability in Sprague-Dawley rat at 1 mg/kg by LC-MS/MS analysis; assay type: ADME, organism-based; conditions: in vivo
Outline: (§3)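 Rat PK after IV and PO dosing; plasma Cmax, Tmax, IV half-life and Vss determined; oral bioavailability from AUCpo/AUCiv. Metabolite exposure determined after a 3 mg/kg PO parent dose.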

[4] = Half life in Sprague-Dawley rat at 1 mg/kg, iv by LC-MS/MS analysis; assay type: ADME, organism-based; parameters: dose 1 mg/kg, route intravenous; conditions: in vivo; outline: as §3
[5] = Cmax in Sprague-Dawley rat plasma at 1 mg/kg, po and iv by LC-MS/MS analysis; assay type: ADME, organism-based; parameters: dose 1 mg/kg, route oral; outline: as §3
[6] = Ratio of drug level in brain to plasma in Sprague-Dawley rat at 1 mg/kg, po and iv after 0.75 to 3 hrs by LC-MS/MS analysis; assay type: ADME, organism-based; parameters: dose 1 mg/kg, route oral; conditions: read-out: BPR
Outline: (§4)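 Brain (µg/mg) and plasma (µg/mL) levels were measured after oral dosing, with three rats per time point. The b/p ratio was the mean of the nine individual ratios.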

[7] = Tmax in Sprague-Dawley rat at 1 mg/kg, po and iv by LC-MS/MS analysis; assay type: ADME, organism-based; parameters: dose 1 mg/kg, route oral; conditions: in vivo; outline: as §1
[8] = Ratio of drug level in brain to plasma in Sprague-Dawley rat at 10 mg/kg, po and iv after 0.75 to 3 hrs by LC-MS/MS analysis; assay type: ADME, organism-based; parameters: dose 10 mg/kg, route oral; conditions: read-out: BPR; outline: as §4
Rattus norvegicus [9] = assay: Inhibition of RAMH-induced dipsogenia in Sprague-Dawley rat at 0.6 mg/kg, po administered 6 hrs prior to RAMH challenge measured up to 20 mins; assay type: functional; outline: as §2
[10] = molecular target: Voltage-gated inwardly rectifying potassium channel KCNH2 (Homo sapiens, UniProt Q12809); assay: Inhibition of human ERG by patch-clamp assay
[11] = Cmax in Sprague-Dawley rat plasma at 10 mg/kg, po and iv by LC-MS/MS analysis; assay type: ADME, organism-based; parameters: dose 10 mg/kg, route oral; outline: as §3
Rattus norvegicus [12] = assay: Volume of distribution at steady state in Sprague-Dawley rat at 10 mg/kg, po and iv by LC-MS/MS analysis; assay type: ADME, organism-based; parameters: dose 10 mg/kg, route oral; conditions: in vivo; outline: as §1
[13] = Oral bioavailability in Sprague-Dawley rat at 10 mg/kg by LC-MS/MS analysis; assay type: ADME, organism-based; conditions: in vivo; outline: as §3
[14] = Half life in Sprague-Dawley rat at 10 mg/kg, iv by LC-MS/MS analysis; assay type: ADME, organism-based; parameters: dose 10 mg/kg, route intravenous; conditions: in vivo; outline: as §3
[15] = Tmax in Sprague-Dawley rat at 10 mg/kg, po and iv by LC-MS/MS analysis; assay type: ADME, organism-based; parameters: dose 10 mg/kg, route oral; conditions: in vivo; outline: as §1
hERG (KCNH2) = hERG (KCNH2) (Homo sapiens, UniProt Q12809); assay: Inhibition of human ERG at 3 uM by patch-clamp assay
Rattus norvegicus [16] = assay: Effect on sleep-awake cycle in EEG/EMG Sprague-Dawley rat model assessed as increase in wakefulness at 0.3 mg/kg, po measured for 1 hr; assay type: functional, organism-based; parameters: dose 0.3 mg/kg
Outline: (§5)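 Rats with chronically implanted cortical electrodes dosed orally (0.6 mg/kg; dose-response also run) during subjective night, about four hours after lights on; wake time recorded over 8 h versus vehicle and assessed over first 1, 2 and 4 h; means ± SEM.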

[17] = molecular target: Histamine H4 receptor (Homo sapiens) (UniProt Q9H3N8); assay: Binding affinity to H4 receptor at 10 uM relative to control
Outline: (§6)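 Broad binding panel of 80 receptors, including histamine H1, H2 and H4, with compound tested at 10 µM; binding expressed as percent of control.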

Rattus norvegicus [18] = assay: Effect on sleep-awake cycle in EEG/EMG Sprague-Dawley rat model assessed as increase in wakefulness at 0.6 mg/kg, po measured for 2 hrs; assay type: functional, organism-based; parameters: dose 0.6 mg/kg; outline: as §5
Rattus norvegicus [19] = assay: Effect on sleep-awake cycle in EEG/EMG Sprague-Dawley rat model assessed as increase in wakefulness at 0.3 mg/kg, po measured for 2 hrs; assay type: functional, organism-based; parameters: dose 0.3 mg/kg; outline: as §5
Rattus norvegicus [20] = assay: Inhibition of RAMH-induced dipsogenia in Sprague-Dawley rat at 0.6 mg/kg, po administered 30 mins prior to RAMH challenge measured up to 20 mins; assay type: functional, organism-based; parameters: dose 0.6 mg/kg; outline: as §2
[21] = molecular target: Histamine H1 receptor (Homo sapiens) (UniProt P35367); assay: Binding affinity to H1 receptor at 10 uM relative to control; outline: as §6
[22] = molecular target: Histamine H2 receptor (Homo sapiens) (UniProt P25021); assay: Binding affinity to H2 receptor at 10 uM relative to control; outline: as §6
Rattus norvegicus [23] = assay: Inhibition of RAMH-induced dipsogenia in Sprague-Dawley rat at 0.6 mg/kg, po administered 1 hr prior to RAMH challenge measured up to 20 mins; assay type: functional, organism-based; parameters: dose 0.6 mg/kg; outline: as §2
Rattus norvegicus [24] = assay: Effect on sleep-awake cycle in EEG/EMG Sprague-Dawley rat model assessed as increase in wakefulness at 0.6 mg/kg, po measured for 4 hrs; assay type: functional, organism-based; parameters: dose 0.6 mg/kg; outline: as §5
Rattus norvegicus [25] = assay: Inhibition of RAMH-induced dipsogenia in Sprague-Dawley rat at 0.1 mg/kg, po administered 30 mins prior to RAMH challenge measured up to 20 mins; assay type: functional, organism-based; parameters: dose 0.1 mg/kg; outline: as §2
[26] = Oral bioavailability in Sprague-Dawley rat at 3 mg/kg by LC-MS/MS analysis; assay type: ADME, organism-based; conditions: in vivo; outline: as §3
[27] = Tmax in Sprague-Dawley rat at 3 mg/kg, po and iv by LC-MS/MS analysis; assay type: ADME, organism-based; parameters: dose 3 mg/kg, route oral; conditions: in vivo; outline: as §1
Rattus norvegicus [28] = assay: Volume of distribution at steady state in Sprague-Dawley rat at 3 mg/kg, po and iv by LC-MS/MS analysis; assay type: ADME, organism-based; parameters: dose 3 mg/kg, route oral; conditions: in vivo; outline: as §1
[29] = Ratio of drug level in brain to plasma in Sprague-Dawley rat at 3 mg/kg, po and iv after 0.75 to 3 hrs by LC-MS/MS analysis; assay type: ADME, organism-based; parameters: dose 3 mg/kg, route oral; conditions: read-out: BPR; outline: as §4
[30] = Half life in Sprague-Dawley rat at 3 mg/kg, iv by LC-MS/MS analysis; assay type: ADME, organism-based; parameters: dose 3 mg/kg, route intravenous; conditions: in vivo; outline: as §3
[31] = Cmax in Sprague-Dawley rat plasma at 3 mg/kg, po and iv by LC-MS/MS analysis; assay type: ADME, organism-based; parameters: dose 3 mg/kg, route oral; outline: as §3
[32] = Solubility of the compound in water; assay type: physicochemical

Histamine H3 receptor, sequence (Q9QYN8 whole entry): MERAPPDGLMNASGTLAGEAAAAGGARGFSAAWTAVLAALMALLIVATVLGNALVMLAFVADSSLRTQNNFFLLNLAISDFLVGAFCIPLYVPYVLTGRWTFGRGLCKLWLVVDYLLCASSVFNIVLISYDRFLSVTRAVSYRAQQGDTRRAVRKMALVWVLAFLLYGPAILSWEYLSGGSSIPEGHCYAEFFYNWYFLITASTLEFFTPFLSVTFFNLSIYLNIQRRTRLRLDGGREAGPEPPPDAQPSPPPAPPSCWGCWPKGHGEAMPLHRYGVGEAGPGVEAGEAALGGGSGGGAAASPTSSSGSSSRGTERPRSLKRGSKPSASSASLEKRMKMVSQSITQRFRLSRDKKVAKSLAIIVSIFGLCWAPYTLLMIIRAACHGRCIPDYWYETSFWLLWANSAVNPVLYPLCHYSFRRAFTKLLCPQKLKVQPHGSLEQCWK
Voltage-gated inwardly rectifying potassium channel KCNH2, sequence (Q12809 whole entry): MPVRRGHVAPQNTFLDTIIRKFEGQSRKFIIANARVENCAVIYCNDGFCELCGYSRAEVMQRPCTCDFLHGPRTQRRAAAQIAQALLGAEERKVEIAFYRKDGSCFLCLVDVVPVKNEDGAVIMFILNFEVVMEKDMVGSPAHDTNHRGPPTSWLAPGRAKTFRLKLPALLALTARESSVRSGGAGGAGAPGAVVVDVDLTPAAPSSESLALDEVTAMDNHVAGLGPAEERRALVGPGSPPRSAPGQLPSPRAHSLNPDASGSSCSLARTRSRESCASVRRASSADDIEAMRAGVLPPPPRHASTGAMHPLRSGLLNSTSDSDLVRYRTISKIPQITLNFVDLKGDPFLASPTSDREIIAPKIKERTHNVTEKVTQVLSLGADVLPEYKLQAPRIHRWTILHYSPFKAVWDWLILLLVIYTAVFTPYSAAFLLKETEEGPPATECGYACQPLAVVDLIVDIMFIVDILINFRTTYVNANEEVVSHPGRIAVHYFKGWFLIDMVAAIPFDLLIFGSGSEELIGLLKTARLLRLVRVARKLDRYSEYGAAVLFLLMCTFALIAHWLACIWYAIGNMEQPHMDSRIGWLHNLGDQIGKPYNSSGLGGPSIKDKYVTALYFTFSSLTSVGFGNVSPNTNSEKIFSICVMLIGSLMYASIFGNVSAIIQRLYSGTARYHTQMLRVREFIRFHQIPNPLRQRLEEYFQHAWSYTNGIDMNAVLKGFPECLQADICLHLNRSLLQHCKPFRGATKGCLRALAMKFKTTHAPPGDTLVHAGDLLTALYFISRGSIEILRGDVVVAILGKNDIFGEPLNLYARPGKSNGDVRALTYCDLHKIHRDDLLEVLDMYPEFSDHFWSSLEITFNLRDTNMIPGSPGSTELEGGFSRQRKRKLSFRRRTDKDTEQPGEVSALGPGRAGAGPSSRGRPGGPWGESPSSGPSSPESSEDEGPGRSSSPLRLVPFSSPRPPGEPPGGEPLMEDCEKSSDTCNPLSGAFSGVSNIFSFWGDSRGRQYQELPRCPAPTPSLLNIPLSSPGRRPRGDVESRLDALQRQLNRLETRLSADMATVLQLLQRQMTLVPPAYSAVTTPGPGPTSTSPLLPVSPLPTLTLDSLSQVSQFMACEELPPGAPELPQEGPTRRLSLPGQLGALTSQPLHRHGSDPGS
Histamine H1 receptor (Homo sapiens), sequence (P35367 whole entry): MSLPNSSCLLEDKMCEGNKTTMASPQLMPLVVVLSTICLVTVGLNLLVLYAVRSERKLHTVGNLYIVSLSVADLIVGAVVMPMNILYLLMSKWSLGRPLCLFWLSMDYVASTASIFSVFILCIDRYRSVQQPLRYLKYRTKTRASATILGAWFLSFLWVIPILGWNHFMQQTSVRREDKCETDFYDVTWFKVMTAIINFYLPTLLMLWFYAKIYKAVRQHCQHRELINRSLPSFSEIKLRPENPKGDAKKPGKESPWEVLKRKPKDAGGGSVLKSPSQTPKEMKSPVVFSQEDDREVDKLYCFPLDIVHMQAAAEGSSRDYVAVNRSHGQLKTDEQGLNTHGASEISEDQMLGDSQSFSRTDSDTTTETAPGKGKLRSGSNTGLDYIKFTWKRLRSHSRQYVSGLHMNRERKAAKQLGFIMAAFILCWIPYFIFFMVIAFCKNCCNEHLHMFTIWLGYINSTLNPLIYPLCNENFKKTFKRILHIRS
hERG (KCNH2), sequence (Q12809 whole entry): as the sequence (Q12809 whole entry) above
Histamine H2 receptor (Homo sapiens), sequence (P25021 whole entry): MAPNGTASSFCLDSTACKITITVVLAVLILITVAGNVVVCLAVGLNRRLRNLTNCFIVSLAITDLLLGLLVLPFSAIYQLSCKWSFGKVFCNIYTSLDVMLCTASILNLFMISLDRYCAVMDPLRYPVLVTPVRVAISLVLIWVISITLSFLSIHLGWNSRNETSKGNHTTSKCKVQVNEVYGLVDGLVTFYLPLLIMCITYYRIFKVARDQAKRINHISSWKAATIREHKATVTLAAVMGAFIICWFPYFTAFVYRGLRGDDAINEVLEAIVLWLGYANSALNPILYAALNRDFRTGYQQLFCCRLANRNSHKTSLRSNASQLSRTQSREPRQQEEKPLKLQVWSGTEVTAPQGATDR

SMILES: C[C@@H]1CCCN1CCc1ccc(-c2ccc(S(=O)(=O)CCO)cc2)cc1
Vdss (Rattus norvegicus [1]): 5 L/kg | Ki (Histamine H3 receptor): 1.2 nM | minimal effective dose (Rattus norvegicus [2]): 1 mg/kg | bioavailability [3]: 53.6% | half-life [4]: 3.2 h | Cmax [5]: 122 ng/mL | Kp [6]: 0.72 | Tmax [7]: 0.5 h

SMILES: CC(C)S(=O)(=O)c1ccc(-c2ccc(CCN3CCC[C@H]3C)cc2)cc1
Ki (Histamine H3 receptor): 2.65 nM

SMILES: COCCS(=O)(=O)c1ccc(-c2ccc(CCN3CCC[C@H]3C)cc2)cc1
Ki (Histamine H3 receptor): 1.4 nM | minimal effective dose (Rattus norvegicus [2]): 0.3 mg/kg | Kp [8]: 1.73 | inhibition in vivo at 0.6 mg/kg (Rattus norvegicus [9]): < 20% | IC50 [10]: 7400 nM | Cmax [11]: 184 ng/mL | Vdss (Rattus norvegicus [12]): 7.6 L/kg | bioavailability [13]: 68.5% | half-life [14]: 0.7 h | Tmax [15]: 0.3 h | inhibition at 3 µM (hERG (KCNH2)): 29%

SMILES: COCCCS(=O)(=O)c1ccc(-c2ccc(CCN3CCC[C@H]3C)cc2)cc1
Activity (Rattus norvegicus [16]): Active | inhibition [17]: < 50% | Activity (Rattus norvegicus [18]): Active | Activity (Rattus norvegicus [19]): inactive | inhibition (Rattus norvegicus [20]): Active | inhibition [21]: < 50% | inhibition [22]: < 50% | inhibition (Rattus norvegicus [23]): Active | Activity (Rattus norvegicus [24]): inactive | inhibition (Rattus norvegicus [25]): inactive

SMILES: C[C@@H]1CCCN1CCc1ccc(-c2ccc(S(=O)(=O)C3CCCC3)cc2)cc1
Ki (Histamine H3 receptor): 1 nM

SMILES: C[C@@H]1CCCN1CCc1ccc(-c2ccc(S(C)(=O)=O)cc2)cc1
Ki (Histamine H3 receptor): 1.3 nM | minimal effective dose (Rattus norvegicus [2]): 0.3 mg/kg | Kp [8]: 3.03 | Cmax [11]: 218 ng/mL | Vdss (Rattus norvegicus [12]): 19.8 L/kg | bioavailability [13]: 100% | half-life [14]: 3.6 h | Tmax [15]: 4 h

SMILES: COCCS(=O)(=O)c1ccc(-c2ccc(CCN3CCC[C@H]3C)cc2)cc1.Cl
solubility [32]: > 30 mg/mL

The next lines start with results.

Ki (Histamine H3 receptor): 0.2 nM
SMILES: C[C@@H]1CCCN1CCc1ccc(-c2ccc(S(=O)(=O)CC3CCCCO3)cc2)cc1 (some centres not stated)

bioavailability [26]: 46% | Tmax [27]: 0.3 h | Ki (Histamine H3 receptor): 0.9 nM | Vdss (Rattus norvegicus [28]): 14.3 L/kg | Kp [29]: 1.75 | half-life [30]: 1.4 h | Cmax [31]: 57 ng/mL
SMILES: CCS(=O)(=O)c1ccc(-c2ccc(CCN3CCC[C@H]3C)cc2)cc1
minimal effective dose (Rattus norvegicus [2]): 0.3 mg/kg

Ki (Histamine H3 receptor): 0.8 nM
SMILES: C[C@@H]1CCCN1CCc1ccc(-c2ccc(S(=O)(=O)CCCO)cc2)cc1
minimal effective dose (Rattus norvegicus [2]): 1 mg/kg | IC50 [10]: > 30000 nM
